Reference: the RNAGym collection of RNA variant scans (doi:10.1126/science.aae0568)
Fewer inactive variants are shown than the library holds.

B1: tRNA (parent)
chain: GUUCCGUUGGCGUAAUGGUAACGCGUCUCCCUCCUAAGGAGAAGACUGCGGGUUCGAGUCCCGUACGGAACG

Variants of: B1
Assay: yeast fitness relative to wild type (ratio to wild type); higher = fitter; tRNA-Arg(CCU), competitive growth, 37 C, YPD
How it was run: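 Genotype frequency changes were the basis for Darwinian fitness relative to wild type. The frequencies came from 100-nucleotide paired-end sequencing of gene amplicons from the start population and each end population of pooled yeast strains with tRNA-Arg(CCU) gene variants at the native locus. Competition ran in YPD at 37°C for 24 hours in six replicates, genotypes needed ≥ 100 starting reads, and estimates < 0.5 were set to 0.5.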

U2G G39A G68U and U2G G6C C11U C27U G63C cannot be ordered by yeast fitness: no more than 0.5 for the first, no more than 0.5 for the second.

First: U2G A20U G25C C49G A65C A70U
Second: U2G A57C
The yeast fitness of the first is lower: no more than 0.5 for the first, 0.533 for the second.

U2G G12C A20U C33U A37U A57U and U2G A21U G67C cannot be ordered by yeast fitness: no more than 0.5 for the first, no more than 0.5 for the second.

Compared with U2G A42U A70U, U2G C31U A70U is higher in yeast fitness: 0.539 for the first, 0.772 for the second.

First: U2G C46G C49U
Second: U2G A69C
The yeast fitness of the first is lower: 0.669 for the first, 0.93 for the second.

Compared with U2G A69U, U2G A69G is higher in yeast fitness: 0.743 for the first, 0.975 for the second.

Compared with U2G C22G G41C G68A, U2G U13A U16A C29G is lower in yeast fitness: 0.573 for the first, no more than 0.5 for the second.

First: U2G C11U A45C U53G A65G
Second: U2G C31A A69C
The yeast fitness of the first is lower: no more than 0.5 for the first, 0.557 for the second.

Going from U2G U16C C27U U35C to U2G C24U G67C, the yeast fitness rises from no more than 0.5 to 0.681.

Compared with U2G A37C, U2G C22A A36G G52A C66A A69U is lower in yeast fitness: 0.585 for the first, no more than 0.5 for the second.

U2G C24G A36G A42C C61U C62G and U2G A20G C22A A40C C46G G48A C49U G63A cannot be ordered by yeast fitness: no more than 0.5 for the first, no more than 0.5 for the second.

U2G C5A C55G A65C and U2G C34U A36C C61A cannot be ordered by yeast fitness: no more than 0.5 for the first, no more than 0.5 for the second.

First: U2G G10C A43C
Second: U2G C46A
The yeast fitness of the first is lower: no more than 0.5 for the first, 0.808 for the second.

Going from U2G G17C C33U U47A to U2G C5G C11G G56C C61G, the yeast fitness falls from 0.535 to no more than 0.5.

Going from U2G U19A C66U to U2G C5A G23A U28C U59C C60G, the yeast fitness falls from 0.606 to no more than 0.5.

U2G A20U U32A C46G and U2G A20G C22A A40C C46G G48A C49U cannot be ordered by yeast fitness: no more than 0.5 for the first, no more than 0.5 for the second.

U2G C4U U13A G41A A45C C49A U54G C55G and U2G C11G A20G C24U U26C C31G cannot be ordered by yeast fitness: no more than 0.5 for the first, no more than 0.5 for the second.

Going from U2G C60G to U2G C22U C24G G51C C60U G67A, the yeast fitness falls from 0.592 to no more than 0.5.

U2G C4U C60A and U2G C31G A57U cannot be ordered by yeast fitness: no more than 0.5 for the first, no more than 0.5 for the second.

Going from U2G G67U to U2G G67C, the yeast fitness falls from 0.821 to 0.759.

First: U2G G67A
Second: U2G C49U G52A G68C
The yeast fitness of the first is higher: 0.901 for the first, no more than 0.5 for the second.

Compared with U2G G25U A65U, U2G C30A C46G is higher in yeast fitness: 0.532 for the first, 0.666 for the second.

Compared with U2G G12A G41C, U2G A21G U32C U59G C66U A70C is lower in yeast fitness: 0.596 for the first, no more than 0.5 for the second.

Going from U2G C5U C31G to U2G U19A C46U, the yeast fitness falls from 0.583 to no more than 0.5.

Compared with U2G A45U C66U G67A, U2G A69C A70G is higher in yeast fitness: no more than 0.5 for the first, 0.57 for the second.

First: U2G C29U C55U
Second: U2G C11U A15U U47A
The yeast fitness of the first is lower: 0.527 for the first, 0.578 for the second.

U2G G10C A65C and U2G G48A G58C C61A cannot be ordered by yeast fitness: no more than 0.5 for the first, no more than 0.5 for the second.

First: U2G C4U A42G
Second: U2G C4G C31A A37C
The yeast fitness of the first is higher: 0.755 for the first, no more than 0.5 for the second.

Compared with U2G C4G A21C, U2G C24G C49A is lower in yeast fitness: 0.725 for the first, no more than 0.5 for the second.

First: U2G C33G G39C C55U
Second: U2G A40U
The yeast fitness of the first is lower: 0.523 for the first, 0.813 for the second.

Going from U2G A40G to U2G A40C, the yeast fitness falls from 0.803 to 0.698.

U2G C4A A37U C62G and U2G G10C G63A cannot be ordered by yeast fitness: no more than 0.5 for the first, no more than 0.5 for the second.

Compared with U2G A36U C62G G63A, U2G A21U is higher in yeast fitness: no more than 0.5 for the first, 0.729 for the second.

Compared with U2G A21G, U2G G10C G67C is lower in yeast fitness: 0.917 for the first, no more than 0.5 for the second.

First: U2G A36U G67A G68C
Second: U2G A20C G44A A45G
The yeast fitness of the first is lower: no more than 0.5 for the first, 0.712 for the second.

U2G C22U C24G G63A A69C and U2G U26C C49U C55A cannot be ordered by yeast fitness: no more than 0.5 for the first, no more than 0.5 for the second.

U2G A45G A65C and U2G U13C A21G G39C C55U cannot be ordered by yeast fitness: no more than 0.5 for the first, no more than 0.5 for the second.

U2G A42U U64C and U2G A42U U64G cannot be ordered by yeast fitness: no more than 0.5 for the first, no more than 0.5 for the second.

U2G A37C C49U A70C and U2G C4A C22U U28G A42U U64C cannot be ordered by yeast fitness: no more than 0.5 for the first, no more than 0.5 for the second.

U2G C30U A40C G63C U64C and U2G C22G U28A C31G C55A G68C cannot be ordered by yeast fitness: no more than 0.5 for the first, no more than 0.5 for the second.

First: U2G C24G C29G C31G A69C
Second: U2G G48A G58C
The yeast fitness of the first is lower: no more than 0.5 for the first, 0.895 for the second.

U2G C27G A65U and U2G A40U C46G cannot be ordered by yeast fitness: no more than 0.5 for the first, no more than 0.5 for the second.

U2G C34G G67U and U2G G6A U53G U54G C55A cannot be ordered by yeast fitness: no more than 0.5 for the first, no more than 0.5 for the second.

Going from U2G C4U A65G to U2G A20C C33A, the yeast fitness falls from 0.729 to no more than 0.5.

U2G C22G U26C C27G C30A U32G C55G and U2G A40U C55U cannot be ordered by yeast fitness: no more than 0.5 for the first, no more than 0.5 for the second.

Going from U2G G9C to U2G C4U C55U, the yeast fitness falls from 0.755 to 0.679.

Compared with U2G G48A, U2G G48C is lower in yeast fitness: 0.94 for the first, 0.849 for the second.

U2G G44C C60U A69G and U2G C11A C24A U26A G44C A70G cannot be ordered by yeast fitness: no more than 0.5 for the first, no more than 0.5 for the second.

First: U2G C5G A21C A43U G50A G52U A69C
Second: U2G G9C G12A A42C C46A A65U
The yeast fitness of the first is lower: no more than 0.5 for the first, 0.577 for the second.

First: U2G A40U C49A G58C G63C
Second: U2G U7C
The yeast fitness of the first is lower: no more than 0.5 for the first, 0.772 for the second.

Compared with U2G C30A, U2G C30U is higher in yeast fitness: 0.709 for the first, 0.843 for the second.

U2G G44A G51C and U2G G9C C60A cannot be ordered by yeast fitness: no more than 0.5 for the first, no more than 0.5 for the second.

Compared with U2G C5A U19A C30G A43C A69C, U2G C27U A37C G52A G67A is lower in yeast fitness: 0.537 for the first, no more than 0.5 for the second.

Compared with U2G C61U, U2G G6A C22U C27U A36U C60G is lower in yeast fitness: 0.88 for the first, no more than 0.5 for the second.

U2G A21G U47C A69C and U2G U26A G52A cannot be ordered by yeast fitness: no more than 0.5 for the first, no more than 0.5 for the second.

Compared with U2G G51A C60U, U2G C34G C46U G48C U54G is higher in yeast fitness: no more than 0.5 for the first, 0.709 for the second.

Going from U2G U8C to U2G G63C, the yeast fitness falls from 0.891 to 0.694.

U2G C24A C33U A40G G51C A57U and U2G C5A A36U cannot be ordered by yeast fitness: no more than 0.5 for the first, no more than 0.5 for the second.

U2G G6A C55U and U2G A21C C46G C49G cannot be ordered by yeast fitness: no more than 0.5 for the first, no more than 0.5 for the second.

U2G G6A C49G and U2G G23C G58A cannot be ordered by yeast fitness: no more than 0.5 for the first, no more than 0.5 for the second.

Going from U2G G68U to U2G A37C C61U G67A, the yeast fitness falls from 0.835 to no more than 0.5.

U2G A36G A40U A43U and U2G U26A A43G G44C U53C cannot be ordered by yeast fitness: no more than 0.5 for the first, no more than 0.5 for the second.

Going from U2G C11G C62U to U2G G12A U13A G25C U28A C33A G67U, the yeast fitness falls from 0.609 to no more than 0.5.

First: U2G U13G U16C
Second: U2G C27U C46G
The yeast fitness of the first is lower: no more than 0.5 for the first, 0.564 for the second.

Compared with U2G U7C U28A, U2G G25A A65C is higher in yeast fitness: no more than 0.5 for the first, 0.637 for the second.

U2G C31U U47G and U2G C34U A57G cannot be ordered by yeast fitness: no more than 0.5 for the first, no more than 0.5 for the second.

U2G C34U A57C and U2G G9C G12A A20G A42C C46G C49U A69C cannot be ordered by yeast fitness: no more than 0.5 for the first, no more than 0.5 for the second.

Compared with U2G U13A G58A, U2G C27G C66U is lower in yeast fitness: 0.585 for the first, no more than 0.5 for the second.

U2G C11G G12A A20U C31G G68C and U2G A36G A40U A43U C66A cannot be ordered by yeast fitness: no more than 0.5 for the first, no more than 0.5 for the second.

Compared with U2G C27U C46U G63A, U2G C22U A40U is lower in yeast fitness: 0.811 for the first, no more than 0.5 for the second.

U2G C5A U19A C30G C55U G68C and U2G A21G A57C cannot be ordered by yeast fitness: no more than 0.5 for the first, no more than 0.5 for the second.

First: U2G C4U G6C C22G G25C U32A G52A U59C C61A C62U
Second: U2G G18C C29G C30A C34G G48C
The yeast fitness of the first is lower: no more than 0.5 for the first, 0.604 for the second.

Compared with U2G C22G C27G C30A U32G C55G, U2G C4U is higher in yeast fitness: no more than 0.5 for the first, 0.971 for the second.

U2G C27U C55U and U2G A45U C49U C61G cannot be ordered by yeast fitness: no more than 0.5 for the first, no more than 0.5 for the second.

Compared with U2G C24U, U2G U13A U28A G39A G48A C61G C66G is lower in yeast fitness: 0.786 for the first, no more than 0.5 for the second.

U2G C11G A20U C22U C34U C49A G52A and U2G C31U U53A cannot be ordered by yeast fitness: no more than 0.5 for the first, no more than 0.5 for the second.

U2G A37C G51A and U2G G12A G41C A57U cannot be ordered by yeast fitness: no more than 0.5 for the first, no more than 0.5 for the second.

U2G G17A C33G G39C C55U and U2G A57C C62A A65C cannot be ordered by yeast fitness: no more than 0.5 for the first, no more than 0.5 for the second.

U2G G6A A15U C62G and U2G C27G C33U C49U cannot be ordered by yeast fitness: no more than 0.5 for the first, no more than 0.5 for the second.

Compared with U2G U13G A57G, U2G C27G C66U G67C A70G is lower in yeast fitness: 0.538 for the first, no more than 0.5 for the second.

Going from U2G A36G to U2G C11G G12A A20U C30G C49G U53G, the yeast fitness falls from 0.953 to no more than 0.5.

First: U2G C11G C30G
Second: U2G C55U
The yeast fitness of the first is lower: 0.614 for the first, 0.667 for the second.

U2G C4G A21C A69C and U2G U3G C29G C30G C46G cannot be ordered by yeast fitness: no more than 0.5 for the first, no more than 0.5 for the second.

U2G G38A A69C gave a yeast fitness of 0.531.
